Numbered stars: 1 amine (or outer) side, 2 acyl side, 3 side chain; on linkers, the order of the positions; unused ones are H or OH. Bridge positions count the residues as written; N and C are the ends. Square brackets hold non-standard residues; d marks the D form. Peptide text beside a SMILES is read from it. X1 = O=C(CC1(S[*:2])CCCCC1)[*:1]
Key:
[1] = biological target: T1, Vasopressin receptor (Rattus norvegicus) (UniProt P48974+P30560+Q00788); experiment: Antivasopressor potency in terms of blood pressure response in rats anesthetized with urethane and pretreated with phenoxybenzamine; type: functional
Method in brief: (§1)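 Rats anesthetized with urethane, pretreated with phenoxybenzamine; blood pressure responses recorded. USP posterior pituitary reference standard as agonist, given intravenously with antagonist. ED (nmol/kg) is the antagonist dose at which 2x units of agonist match the response to x units without antagonist, log-interpolated from doses above and below. In vivo pA2 uses assumed distribution volume 67 mL/kg.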

[2] = biological target: T1, Vasopressin receptor (Rattus norvegicus); experiment: Antiantidiuretic potency in terms of measuring changes in urine flow in water-loaded rats under ethanol anesthesia; type: functional
Method in brief: (§2)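 Water-loaded rats under ethanol anesthesia; urine flow followed. USP posterior pituitary reference standard as agonist, all injections intravenous. Effective dose (nmol/kg) is the antagonist dose reducing the response to 2x units of agonist to that of x units alone, interpolated on a log scale between bracketing doses. pA2 = negative log of ED divided by assumed distribution volume 67 mL/kg.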

[3] = biological target: T2, Vasopressin receptor (Rattus norvegicus, UniProt P48974+P30560+Q00788); experiment: Antivasopressor potency in terms of negative logarithm of the effective doses divided by the estimated volume of distribution; type: functional; method in brief: as §1
[4] = biological target: T2, Vasopressin receptor; experiment: Antiantidiuretic potency in terms of negative logarithm of the effective doses divided by the estimated volume of distribution; type: functional, Urine; method in brief: as §2

pA2 [3] | pA2 [4] | Compound | ED [1] [nM/kg] | ED [2] [nM/kg]
8 | 7.79 | CCOc1ccc(C[C@H]2NC(=O)CC3(CCCCC3)SSC[C@@H](C(=O)N3CCC[C@H]3C(=O)N[C@@H](CCCN=C(N)N)C(=O)NCCN)NC(=O)[C@H](CC(N)=O)NC(=O)[C@H](C(C)C)NC(=O)[C@H](Cc3ccccc3)NC2=O)cc1 | 0.69 | 1.1
7.95 | 7.64 | CCOc1ccc(C[C@H]2NC(=O)CC3(CCCCC3)SSC[C@@H](C(=O)N3CCC[C@H]3C(=O)NCCN)NC(=O)[C@H](CC(N)=O)NC(=O)[C@H](C(C)C)NC(=O)[C@H](Cc3ccccc3)NC2=O)cc1 | 0.75 | 1.6
7.86 | 7.92 | CCOc1ccc(C[C@H]2NC(=O)CC3(CCCCC3)SSC[C@@H](C(=O)N3CCC[C@H]3C(=O)NCCNC(=O)[C@H](N)CCCN)NC(=O)[C@H](CC(N)=O)NC(=O)[C@H](C(C)C)NC(=O)[C@H](Cc3ccccc3)NC2=O)cc1 |  | 
7.93 | 7.61 | CCOc1ccc(C[C@H]2NC(=O)CC3(CCCCC3)SSC[C@@H](C(=O)NCCNC(=O)[C@H](CCCN=C(N)N)NC(=O)[C@@H](N)CCCN=C(N)N)NC(=O)[C@H](CC(N)=O)NC(=O)[C@H](C(C)C)NC(=O)[C@H](Cc3ccccc3)NC2=O)cc1 |  | 

Further lines, the compound ahead of its results:

Compound | pA2 [3] | pA2 [4] | ED [1] [nM/kg] | ED [2] [nM/kg]
CCOc1ccc(C[C@H]2NC(=O)CC3(CCCCC3)SSC[C@@H](C(=O)N3CCC[C@H]3C(=O)N[C@@H](CCCN=C(N)N)C(=O)NCC(N)=O)NC(=O)[C@H](CC(N)=O)NC(=O)[C@H](C(C)C)NC(=O)[C@H](Cc3ccccc3)NC2=O)cc1 ([dY](Et)FVNCPRG-NH2; linker N-5 via X1) | 8.22 | 7.81 | 0.45 | 1.1
CC[C@H](C)[C@@H]1NC(=O)[C@H](Cc2ccccc2)NC(=O)[C@@H](Cc2ccccc2)NC(=O)CC2(CCCCC2)SSC[C@@H](C(=O)N2CCC[C@H]2C(=O)N[C@@H](CCCN=C(N)N)C(=O)NCCN)NC(=O)[C@H](CC(N)=O)NC1=O | 7.89 | 8.11 | 0.88 | 0.55
CCOc1ccc(C[C@H]2NC(=O)CC3(CCCCC3)SSC[C@@H](C(=O)N3CCC[C@H]3C(=O)N[C@@H](CCCN=C(N)N)C(=O)NCCN)NC(=O)[C@H](CC(N)=O)NC(=O)[C@H]([C@@H](C)CC)NC(=O)[C@H](Cc3ccccc3)NC2=O)cc1 | 8.33 | 8 | 0.32 | 0.77
CC[C@H](C)[C@@H]1NC(=O)[C@H](Cc2ccccc2)NC(=O)[C@@H](Cc2ccccc2)NC(=O)CC2(CCCCC2)SSC[C@@H](C(=O)N2CCC[C@H]2C(=O)N[C@@H](CCCN=C(N)N)C(=O)NCC(=O)NCCN)NC(=O)[C@H](CC(N)=O)NC1=O | 7.58 | 8.1 | 1.8 | 0.57
CCOc1ccc(C[C@H]2NC(=O)CC3(CCCCC3)SSC[C@@H](C(=O)N3CCC[C@H]3C(=O)N[C@@H](CCCN=C(N)N)C(=O)NCC(N)=O)NC(=O)[C@H](CC(N)=O)NC(=O)[C@H]([C@@H](C)CC)NC(=O)[C@H](Cc3ccccc3)NC2=O)cc1 | 7.78 | 7.75 | 1.2 | 1.2
CCOc1ccc(C[C@H]2NC(=O)CC3(CCCCC3)SSC[C@@H](C(=O)N3CCC[C@H]3C(=O)N[C@@H](CCCN=C(N)N)C(=O)NCCNC(=O)[C@@H](N)CCCN=C(N)N)NC(=O)[C@H](CC(N)=O)NC(=O)[C@H]([C@@H](C)CC)NC(=O)[C@H](Cc3ccccc3)NC2=O)cc1 | 8.27 | 8.1 |  | 
CCOc1ccc(C[C@H]2NC(=O)CC3(CCCCC3)SSC[C@@H](C(=O)N3CCC[C@H]3C(=O)N[C@@H](CCCN=C(N)N)C(=O)NCC(=O)NCCN)NC(=O)[C@H](CC(N)=O)NC(=O)[C@H](C(C)C)NC(=O)[C@H](Cc3ccccc3)NC2=O)cc1 | 8.33 | 7.82 | 0.32 | 1.2
CCOc1ccc(C[C@H]2NC(=O)CC3(CCCCC3)SSC[C@@H](C(=O)NCCNC(=O)[C@H](N)CCCCN)NC(=O)[C@H](CC(N)=O)NC(=O)[C@H](C(C)C)NC(=O)[C@H](Cc3ccccc3)NC2=O)cc1 | 7.92 | 7.76 |  | 
CC[C@H](C)[C@@H]1NC(=O)[C@H](Cc2ccccc2)NC(=O)[C@@H](Cc2ccccc2)NC(=O)CC2(CCCCC2)SSC[C@@H](C(=O)N2CCC[C@H]2C(=O)N[C@@H](CCCN=C(N)N)C(=O)NCC(N)=O)NC(=O)[C@H](CC(N)=O)NC1=O ([dF]FINCPRG-NH2; linker N-5 via X1) | 7.86 | 8.24 | 0.99 | 0.46
CCOc1ccc(C[C@H]2NC(=O)CC3(CCCCC3)SSC[C@@H](C(=O)N3CCC[C@H]3C(=O)N[C@@H](CCCN=C(N)N)C(=O)NCCNC(=O)[C@@H](N)CCCN=C(N)N)NC(=O)[C@H](CC(N)=O)NC(=O)[C@H](C(C)C)NC(=O)[C@H](Cc3ccccc3)NC2=O)cc1 | 8.15 | 7.68 |  | 
